According to ChEMBL document CHEMBL5303300, “EUbOPEN Chemogenomics Library - Multiplex” (2023):
Where “and” joins values, the source holds several entries; their conditions need not be identical. Equal values may be shown once.

What was measured:
HEK-293T = test: Multiplex assay against HEK293T; format: toxicity, cell-based; settings: human, number of replicates 2
Outline: (§1)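 Tubulin, mitochondrial-mass and membrane-permeability phenotypes are per cents of healthy-nucleus cells. Cells were gated by CellPathfinder machine learning into Hoechst high-intensity objects or normal cells, normal cells into healthy, pyknosed or fragmented nuclei, and pyknosed cells into mitotic or apoptotic. Before that, live cells stained at seeding with Hoechst33342, BioTracker Green Microtubule Cytoskeleton Dye, MitoTracker Red and Annexin V Alexa Fluor 680 were imaged on a CQ1 microscope at 37°C and 5% CO2 after compound addition.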

U2OS = test: Multiplex assay against U2OS; format: toxicity, cell-based; settings: human, number of replicates 2; outline: as §1
[1] = 24 h, 1 µM, compound concentration 1 uM
[2] = 24 h, 10 µM, compound concentration 10 uM
[3] = 48 h, 1 µM, compound concentration 1 uM
[4] = 48 h, 10 µM, compound concentration 10 uM
[5] = 12 h, 1 µM, compound concentration 1 uM
[6] = 12 h, 10 µM, compound concentration 10 uM

Structure (SMILES): O=S(=O)(c1ccccc1)N(CC(F)(F)F)c1ccc(C(O)(C(F)(F)F)C(F)(F)F)cc1 [T091317]
- Population Hoechst High Intensity Objects (%) (HEK-293T; [1]): 8% and 7%
- Population Membrane Permeable-Phenotype (%) (HEK-293T; [1]): 4%
- Population Mitochondria Different-Phenotype (%) (HEK-293T; [1]): 5% and 8%
- Population Mitotic Cells (%) (HEK-293T; [1]): 60% and 43%
- Population Normal (%) (HEK-293T; [1]): 91% and 92%
- Population Pyknosed Nuclei (%) (HEK-293T; [1]): 8% and 10%
- Population Tubulin-Different-Phenotype (%) (HEK-293T; [1]): 36% and 38%
- Total Cell Count (HEK-293T; [1]): 1214 and 697
- Population Apoptotic (%) (HEK-293T; [2]): 44% and 68%
- Population Fragmented Nuclei (%) (HEK-293T; [2]): 2% and 7%
- Population Healthy Nuclei (%) (HEK-293T; [2]): 84% and 79%
- Population Hoechst High Intensity Objects (%) (HEK-293T; [2]): 9% and 18%
- Population Membrane Permeable-Phenotype (%) (HEK-293T; [2]): 4% and 3%
- Population Mitochondria Different-Phenotype (%) (HEK-293T; [2]): 53% and 59%
- Population Mitotic Cells (%) (HEK-293T; [2]): 55% and 31%
- Population Normal (%) (HEK-293T; [2]): 90% and 81%
- Population Pyknosed Nuclei (%) (HEK-293T; [2]): 12% and 13%
- Population Tubulin-Different-Phenotype (%) (HEK-293T; [2]): 87% and 86%
- Total Cell Count (HEK-293T; [2]): 385 and 376
- Population Fragmented Nuclei (%) (HEK-293T; [3]): 15% and 8%
- Population Healthy Nuclei (%) (HEK-293T; [3]): 80% and 87%
- Population Hoechst High Intensity Objects (%) (HEK-293T; [3]): 10% and 9%
- Population Membrane Permeable-Phenotype (%) (HEK-293T; [3]): 6% and 3%
- Population Mitochondria Different-Phenotype (%) (HEK-293T; [3]): 0% and 2%
- Population Mitotic Cells (%) (HEK-293T; [3]): 90% and 68%
- Population Normal (%) (HEK-293T; [3]): 89% and 90%
- Population Pyknosed Nuclei (%) (HEK-293T; [3]): 3%
- Population Tubulin-Different-Phenotype (%) (HEK-293T; [3]): 19% and 22%
- Total Cell Count (HEK-293T; [3]): 2956 and 1428
- Population Apoptotic (%) (HEK-293T; [4]): 67% and 74%
- Population Fragmented Nuclei (%) (HEK-293T; [4]): 7% and 14%
- Population Healthy Nuclei (%) (HEK-293T; [4]): 78% and 66%
- Population Hoechst High Intensity Objects (%) (HEK-293T; [4]): 14% and 24%
- Population Membrane Permeable-Phenotype (%) (HEK-293T; [4]): 4%
- Population Mitochondria Different-Phenotype (%) (HEK-293T; [4]): 66% and 58%
- Population Mitotic Cells (%) (HEK-293T; [4]): 32% and 25%
- Population Normal (%) (HEK-293T; [4]): 85% and 75%
- Population Pyknosed Nuclei (%) (HEK-293T; [4]): 14% and 19%
- Population Tubulin-Different-Phenotype (%) (HEK-293T; [4]): 94% and 82%
- Total Cell Count (HEK-293T; [4]): 296 and 264
- Population Apoptotic (%) (U2OS; [5]): 75% and 39%
- Population Healthy Nuclei (%) (U2OS; [5]): 62% and 82%
- Population Hoechst High Intensity Objects (%) (U2OS; [5]): 2% and 0%
- Population Mitochondria Different-Phenotype (%) (U2OS; [5]): 0% and 1%
- Population Mitotic Cells (%) (U2OS; [5]): 25% and 60%
- Population Normal (%) (U2OS; [5]): 97% and 100%
- Population Pyknosed Nuclei (%) (U2OS; [5]): 10% and 12%
- Population Tubulin-Different-Phenotype (%) (U2OS; [5]): 52% and 81%
- Population Apoptotic (%) (U2OS; [6]): 66% and 45%
- Population Healthy Nuclei (%) (U2OS; [6]): 56% and 80%
- Population Hoechst High Intensity Objects (%) (U2OS; [6]): 0%
- Population Membrane Permeable-Phenotype (%) (U2OS; [6]): 4% and 5%
- Population Mitochondria Different-Phenotype (%) (U2OS; [6]): 0% and 2%
- Population Mitotic Cells (%) (U2OS; [6]): 33% and 54%
- Population Normal (%) (U2OS; [6]): 100%
- Population Pyknosed Nuclei (%) (U2OS; [6]): 7% and 13%
- Population Tubulin-Different-Phenotype (%) (U2OS; [6]): 40% and 41%
- Population Apoptotic (%) (U2OS; [1]): 100% and 56%
- Population Healthy Nuclei (%) (U2OS; [1]): 58% and 88%
- Population Hoechst High Intensity Objects (%) (U2OS; [1]): 3% and 0%
- Population Mitochondria Different-Phenotype (%) (U2OS; [1]): 8% and 0%
- Population Normal (%) (U2OS; [1]): 96% and 100%
- Population Pyknosed Nuclei (%) (U2OS; [1]): 4% and 7%
- Population Tubulin-Different-Phenotype (%) (U2OS; [1]): 59% and 82%
- Population Apoptotic (%) (U2OS; [2]): 57% and 52%
- Population Healthy Nuclei (%) (U2OS; [2]): 65% and 78%
- Population Hoechst High Intensity Objects (%) (U2OS; [2]): 0%
- Population Membrane Permeable-Phenotype (%) (U2OS; [2]): 3% and 4%
- Population Mitochondria Different-Phenotype (%) (U2OS; [2]): 0% and 5%
- Population Mitotic Cells (%) (U2OS; [2]): 42% and 47%
- Population Normal (%) (U2OS; [2]): 100%
- Population Pyknosed Nuclei (%) (U2OS; [2]): 14% and 16%
- Population Tubulin-Different-Phenotype (%) (U2OS; [2]): 40% and 47%
- Population Apoptotic (%) (U2OS; [3]): 33% and 36%
- Population Healthy Nuclei (%) (U2OS; [3]): 65% and 90%
- Population Hoechst High Intensity Objects (%) (U2OS; [3]): 3% and 0%
- Population Membrane Permeable-Phenotype (%) (U2OS; [3]): 10% and 1%
- Population Mitochondria Different-Phenotype (%) (U2OS; [3]): 10% and 0%
- Population Mitotic Cells (%) (U2OS; [3]): 66% and 63%
- Population Normal (%) (U2OS; [3]): 96% and 100%
- Population Pyknosed Nuclei (%) (U2OS; [3]): 9% and 6%
- Population Tubulin-Different-Phenotype (%) (U2OS; [3]): 72% and 84%
- Population Apoptotic (%) (U2OS; [4]): 79% and 66%
- Population Fragmented Nuclei (%) (U2OS; [4]): 5% and 15%
- Population Healthy Nuclei (%) (U2OS; [4]): 81% and 70%
- Population Hoechst High Intensity Objects (%) (U2OS; [4]): 0%
- Population Membrane Permeable-Phenotype (%) (U2OS; [4]): 4% and 2%
- Population Mitochondria Different-Phenotype (%) (U2OS; [4]): 3% and 2%
- Population Mitotic Cells (%) (U2OS; [4]): 20% and 33%
- Population Normal (%) (U2OS; [4]): 100%
- Population Pyknosed Nuclei (%) (U2OS; [4]): 13%
- Population Tubulin-Different-Phenotype (%) (U2OS; [4]): 58% and 34%
